Results reported in ChEMBL document CHEMBL4513216, “Probing the Open Global Health Chemical Diversity Library for Multistage-Active Starting Points for Next-Generation Antimalarials” (ACS Infect Dis, 2020).

Assay: Toxicity liver stage against HepG2, at 10uM
Format: cell-based
Parameters: test concentration 10 uM, cell line HepG2-A16-CD81EGFP
Conditions: human, HepG2-A16-CD81EGFP cells; read-out: INHIBITION
In short: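 Uninfected HepG2-A16-CD81EGFP cells, 3 × 10^3 per well, 1536-well, plated on prespotted compound at 10 μM final, parasite-free screening media added to match infected plates; puromycin 10 μM positive, DMSO 0.5% negative; run in parallel with 48 h PbLuc assay at 37 °C, 5% CO2; viability by CellTiter-Glo luminescence, normalized to controls.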

| Structure (SMILES) | cytotoxicity at 10 µM [%] |
| --- | --- |
| CCn1cc(C(=O)NCCc2nc(-c3ccc(C)cc3)n[nH]2)c(C)n1 | 9.03 |
| N#Cc1ccc(SCCCO)c(F)c1 | 5.11 |
| CC(=O)c1cnc(NCCN2CCCC(c3ccccc3)C2)nc1C (stereo not drawn) | -3.44 |
| Cc1ccc(CN2CCCC(c3cnccn3)C2)s1 (stereo not drawn) | 2.46 |
| CN(C)CC(C)(O)CNC(=O)Nc1sc2ccccc2c1Cl (stereo not drawn) | 11.5 |
| CNS(=O)(=O)c1ccc(CN2CCCN(c3ccccc3)CC2)cc1 | 10.9 |
| Cc1[nH]n(-c2ccccc2)c2nnc(N)c1-2 | 12.4 |
| COc1cccc([C@@H]2CCN(Cc3cn(C)c4ccccc34)C[C@H]2O)c1 | 14.7 |
| CC(C)n1ccnc1C1CCN(C(=O)N2CCCC2)CC1 | 0.386 |
| Cc1nc(CN2CCC3(CCN(c4ncc(F)cn4)C3)C2=O)cs1 (stereo not drawn) | 3.61 |
| CN1C(=O)CC(c2cnn(C)c2)C12CCN(C(=O)c1cscn1)CC2 (stereo not drawn) | -76.6 |
| CC(C)N(C)[C@@H]1CCN(Cc2ccoc2)[C@H]1Cc1ccccc1 | -2.57 |
| CCCc1nc(CNc2cccc(C(=O)N3CCCC(O)C3)c2)no1 (stereo not drawn) | -5.35 |
| CCc1nc2n(n1)CCCC2NC(=O)Nc1cccc(F)c1F (stereo not drawn) | 2.39 |
| CN(Cc1ccncc1)C1COC2(CCN(Cc3ccco3)CC2)C1 (stereo not drawn) | -77.9 |
| O=C1CC[C@H]2CN(Cc3cccnc3)CC[C@H]2N1CCc1c[nH]cn1 | -1.36 |
| Cc1nn(C)c(Cl)c1C1CCCN1Cc1nnc(C2CC2)n1C (stereo not drawn) | -2.24 |
| CCc1noc(C)c1C(=O)NCc1ccccn1 | -1 |
| Cc1nn(C)c(C)c1CC(=O)NCC1(C(N)=O)CCOCC1 | 0.63 |
| COc1cccc(S(=O)(=O)CCN2CCC3(CC2)OCCO3)c1 | 4.62 |
| NC(=O)c1cn[nH]c1C1CCCN1C(=O)COc1ccccc1 (stereo not drawn) | -3.93 |
| Cc1ccnn1CCN1CCCC2(CCC(=O)N(C3CCCC3)C2)C1 (stereo not drawn) | 5.93 |
| Cc1ccc(CN(C)Cc2cnc(N3CCOCC3)s2)o1 | -8.46 |

| Structure (SMILES) | cytotoxicity at 10 µM [%] |
| --- | --- |
| COc1cccc(CC(C)NCC(=O)Nc2ccccc2C)c1 (stereo not drawn) | -1.62 |
| O=c1cc(Cn2cncn2)nc2n1CCCN(CC1CCOCC1)C2 | 7.77 |
| c1csc(CCNC2CCc3ncnn3C2)c1 (stereo not drawn) | 17.3 |
| CCc1ccccc1-n1nnc(C(=O)O)c1-c1ccccn1 | -6.42 |
| Cc1nc(C)n(CC2CCCN2Cc2nc3ccccc3o2)n1 (stereo not drawn) | -5.62 |
| COC(=O)c1cc(NC(=O)CCc2cscn2)ccc1C | -0.172 |
| Cc1cn2c(n1)C(CNCc1cnn3ccccc13)CCC2 (stereo not drawn) | 1.78 |
| Cn1cc(S(=O)(=O)NCC2CCN(C(=O)Oc3ccccc3)CC2)cn1 | -8.36 |
| Cc1nc(CCNC(=O)NC2CCCc3c2cnn3CCO)cs1 (stereo not drawn) | 6.68 |
| CC(C)c1cc(NCC2(CO)CCC2)ncn1 | 4.66 |
| CCc1nnc2n1CCN(C(=O)c1ccc3c(c1)NC(=O)CO3)C2 | 1.24 |
| COc1ccc(-n2nnc(C(=O)NCC3CCCCC3)n2)cc1 | 1.01 |
| N#Cc1cccc(CNCCNC(=O)Cc2cccc(F)c2)c1 | 3.7 |
| CC(C)c1nn(C)c(N2CCOCC2)c1CNC(C)c1cccs1 (stereo not drawn) | -5.06 |
| CC(c1ccccc1)n1c(SCC(=O)O)nnc1-c1ccn[nH]1 (stereo not drawn) | -0.0682 |
| Cc1ccc(C(=O)N2CCO[C@H]3[C@@H](OCc4ccccn4)CC[C@@H]32)o1 | -2.42 |
| CCNc1ncc(CN2CCOC(Cc3cccc(OC)c3)C2)cn1 (stereo not drawn) | 0.583 |
| CCc1nsc(N2CCCN(C(=O)c3ccc(CC)o3)CC2)n1 | 7.76 |
| CCCS(=O)(=O)N1CCC2(CC(=O)N(c3cnn(C)c3)C2)C1 (stereo not drawn) | 4.59 |
| CCn1cnnc1CNC(=O)c1cc(Cl)c(I)cc1OC | -14.4 |
| CCCNC(=O)N1CCN(Cc2cc(C)no2)CC1 | -1.18 |
| CCCS(=O)(=O)c1ncc(CN2CCC(CO)CC2)n1CC1CCCO1 (stereo not drawn) | 7 |
| CC(Cn1cccn1)NCC(=O)NC1(C#N)CCCCC1 (stereo not drawn) | -3.6 |

| Structure (SMILES) | cytotoxicity at 10 µM [%] |
| --- | --- |
| CCN(C(=O)Nc1nccs1)C(C)c1cccc(O)c1 (stereo not drawn) | -2.11 |
| Cc1nc(N2C[C@H]3CC[C@@H](C2)N3)nc2cc(S(C)(=O)=O)ccc12 | -7.71 |
| CC(=O)N1CCC(C(=O)N2CCC(=Cc3cccc(F)c3)CC2)CC1 | 3.5 |
| COCc1nc(C)cc(Nc2ccc3c(c2)CC(=O)N3)n1 | 1.41 |
| O=C(c1cccc(-c2ncc[nH]2)c1)N1CC[C@H](CO)[C@@H](O)C1 | -0.462 |
| CN1CCOC(CNCCCOc2ccc(C#N)cc2)C1 (stereo not drawn) | 6.91 |
| COCc1noc(C2(c3ccc(F)cc3)CCOCC2)n1 | -25.3 |
| CC(=O)NC1CCN(c2ccc(C#N)cc2C(F)(F)F)CC1 | 0.536 |
| O=C(c1ccnnc1)N1CCN2C[C@H](OCc3ccccn3)C[C@H]2C1 | -77.2 |
| COc1ccccc1OC1CCN(c2nccc(N)n2)CC1 | 9.28 |
| CN(C)Cc1ccccc1Cn1cncc1-c1cnn(C)c1 | 6.16 |
| Cc1ccc2c(cnn2CCC(=O)NCc2csc(C3CC3)n2)c1 | 4.88 |
| c1csc(-c2noc(CN3CCc4c(ncn4C4CC4)C3)n2)c1 | 5.93 |
| CN(C)c1ccc(NC(=O)NCC2CCOC2)cn1 (stereo not drawn) | -6.8 |
| CCc1nsc(N2CCCN(C(=O)c3ccc(OC)cc3)CC2)n1 | 4.05 |
| CCC(C)NC(=O)c1ccc(-c2ccco2)[nH]c1=O (stereo not drawn) | -5.05 |
| Cc1cc(N2CCC(c3nnc(CN(C)C)n3C3CC3)CC2)ccn1 | 7.57 |
| COCC(C)NC(=O)CSc1ccc(F)c(Cl)c1 (stereo not drawn) | -48 |
| Cc1cnn(CC2CCCN2C(=O)c2c(C)noc2C)c1 (stereo not drawn) | -6.02 |
| CN(c1cccnn1)C1CCN(C(=O)Cc2c[nH]c3ccccc23)CC1 | -20.1 |
| Fc1ccc(OC2CCN(Cc3nnc(-c4ccco4)o3)CC2)cc1 | -2.56 |
| CCN(C)CCNC(=O)Cc1nc(-c2ccco2)oc1C | -12.5 |
| CC(Cn1ccnc1)NC(=O)NCCc1ccc2c(c1)OCCO2 (stereo not drawn) | -1.35 |

| Structure (SMILES) | cytotoxicity at 10 µM [%] |
| --- | --- |
| CCc1[nH]c2c(CNc3nccc(N)n3)cc(F)cc2c1C | -8.36 |
| CC(=O)Nc1ncc(S(=O)(=O)Nc2cccc(F)c2)s1 | 2.93 |
| Cc1cc(C)n(C2CCCN(C(=O)CCNS(C)(=O)=O)C2)n1 (stereo not drawn) | 6.62 |
| O=C(c1cc[nH]n1)N1CCCC1c1cncc(CN2CCOCC2)n1 (stereo not drawn) | 9.31 |
| COC(=O)N1CCCN(Cn2nc(C)c(Br)c2C)CC1 | 8.38 |
| Cc1ccc(O)c(C(=O)N2CCC(CN3CCCCCC3)CC2)c1 | 5.52 |
| CCC(=O)N(CCC(=O)O)Cc1ccc(F)c(F)c1 | -1.99 |
| CCc1nc(CN2CCN(C(=O)N3CCCCC3)CC2)cs1 | -16 |
| O=C(COC1CCCCC1)NS(=O)(=O)c1ccc2c(c1)OCCCO2 | 3.85 |
| CC(Nc1nc2c(cnn2C)c(=O)[nH]1)c1ccc2c(c1)CCCC2 (stereo not drawn) | 9.62 |
| Cc1cc(C)c2nc(CN3CCC(N4CCOCC4)CC3)cc(O)c2c1 | -0.173 |
| O=C(CCc1ccsc1)NCc1ccnc(OC2CCOCC2)c1 | 5.92 |
| CCn1c(CN(C)C)nnc1C1CCN(Cc2cnc(C)nc2)CC1 | 4.6 |
| O=C1N(c2ccsc2)CCC12CCCN(Cc1cccnc1)C2 (stereo not drawn) | -128 |
| Cc1ccc(NC(=O)NCCn2cnc(C)c(C)c2=O)cc1F | 3.22 |
| c1cncc(CNc2ccccc2-c2nn[nH]n2)c1 | 9.35 |
| COc1ccc(O[C@H]2COCCN(Cc3c[nH]c4ccccc34)C2)cc1 | 1.82 |
| N#Cc1ccccc1C(=O)N1CCC2(CC(=O)NC2=O)C1 (stereo not drawn) | -19.6 |
| CC(=O)N1CCCN(C(=O)NCCOc2ccc3c(c2)CCC3)CC1 | -1.84 |
| COc1ccc(COCC(O)CNC(=O)c2cc(C)oc2C)cc1 (stereo not drawn) | -13.3 |
| Cc1cc(N2CCC(N(C)C(=O)c3ccccc3F)CC2)nc(C)n1 | 25.5 |
| Cc1nccn1CCC1CCN(C2CCC3(CCNCC3)CC2)CC1 | -1.43 |
| CCN1CCN(c2ccccc2NC(=O)N(C)C2CCSC2)CC1 (stereo not drawn) | -56.7 |

| Structure (SMILES) | cytotoxicity at 10 µM [%] |
| --- | --- |
| O=C(COCc1ccccc1)NCc1ccc(O)c(F)c1 | 1.05 |
| O=C(Cc1ccc2c(c1)CCO2)N1CCCC(n2cccn2)C1 (stereo not drawn) | 5.67 |
| CN1CCCC(CCC(=O)N2CCc3c(nc(CC4CC4)[nH]c3=O)C2)C1 (stereo not drawn) | -8.61 |
| Cc1cc(S(=O)(=O)N(C)CC(N)=O)ccc1Br | 15 |
| COc1ccccc1-c1cc(C(=O)N(C)C)nc2c1cnn2C | 7.83 |
| COc1cn(-c2ccccc2)nc1C(=O)NCCN1CCCC(C)C1 (stereo not drawn) | 2.12 |
| COCC(O)CNC(=O)c1coc(COc2cccc(F)c2)n1 (stereo not drawn) | -139 |
| CCOc1ccccc1CN1CCc2nc3ccsc3c(=O)n2CC1 | -5.81 |
| CC(C)(NCC(=O)NCC1CC1)c1ccc2c(c1)OCCO2 | -9.8 |
| CC(CNC(=O)c1ccc(Cl)cc1I)N1CCCC1 (stereo not drawn) | -5.69 |
| Cc1noc([C@@]23CCO[C@@H]2CCN(C(=O)CCC(C)C)C3)n1 | 10.3 |
| CCCC(C#N)NC(=O)COC1CCCCC1 (stereo not drawn) | 8.71 |
| O=C(CCSc1ccccc1F)NCc1cccnc1 | -4.48 |
| CC(NC1CCN(C(=O)C2CCCCC2)CC1)c1nccs1 (stereo not drawn) | -4.22 |
| CC(C)CC(=O)N1CC(=O)c2sc(Nc3ccc(F)cc3F)nc2C1 | -2.89 |
| CCc1nc(C)c(C(=O)NCCNC(=O)Cc2cccc(F)c2)s1 | 1.98 |
| CC(Cn1cccn1)NC(=O)N1CCN(Cc2cccs2)CC1 (stereo not drawn) | 2.31 |
| Fc1ccc2nc([C@H]3CCNC3)[nH]c2c1 | 9.21 |
| O=C(NCC1CC(=O)N(CCc2ccccc2)C1)c1ccc[nH]1 (stereo not drawn) | -0.553 |
| Cc1nc(O)cc(CN2C[C@H](NC(=O)C3CCC3)[C@@H](C3CC3)C2)n1 | 0.675 |
| COc1cc(C2c3c(n[nH]c3C)N=C3COC(=O)C32)cc(Br)c1O (stereo not drawn) | 75.4 |
